This passage reports MIC and IC50 results from ChEMBL document CHEMBL1152865, “Synthesis and antimycobacterial activities of novel 6-nitroquinolone-3-carboxylic acids” (Eur J Med Chem, 2009).

The subject of test [1] is Mycobacterium tuberculosis. As to the kind of experiment: Antibacterial activity against Mycobacterium tuberculosis H37Rv by agar dilution method. It is filed as functional. Put shortly: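 Agar dilution in Middlebrook 7H11 agar supplemented with OADC, following an approach similar to NCCLS guidance. MIC determined in duplicate.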
(In agar dilution the substance is mixed into plates at graded concentrations.)

For test [2], the system named is Mycolicibacterium smegmatis. Kind of test: Antibacterial activity against Mycobacterium smegmatis ATCC 14468 by agar dilution method. It is filed as functional. The method in brief: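 Agar dilution on Middlebrook 7H11 agar with OADC supplement, following an NCCLS-type procedure; MIC read in duplicate.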
Test [3] can be described thus: Inhibition of Mycobacterium smegmatis DNA gyrase assessed as inhibition of relaxed circular pUC18 supercoiling activity by agarose gel electrophoresis. Also noted: species or system Mycolicibacterium smegmatis. Put shortly:
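Gyrase purified from M. smegmatis, pre-incubated with compound in DMSO. Then 400 ng relaxed pUC18 added in 35 mM Tris-HCl pH 7.5, 5 mM MgCl2, 25 mM potassium glutamate, 2 mM spermidine, 2 mM ATP, BSA, yeast tRNA and 5% glycerol. Incubated 30 min at 37 °C; read-out by agarose gel electrophoresis. Ciprofloxacin and 5% DMSO reactions run as controls.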

In brackets after ≈: the same amount, converted by molar mass.

Take `CC(C)(C)n1cc(C(=O)O)c(=O)c2cc([N+](=O)[O-])c(N3CCN(C(c4ccccc4)c4ccc(Cl)cc4)CC3)cc21` (configuration not stated): the MIC (as a rule, the least concentration at which growth counts as inhibited) in test [1] was determined as 5.44 µM (≈ 3.13 µg/mL); in test [2], 10.9 µM (≈ 6.25 µg/mL). In addition, the IC50 (commonly the midpoint of a concentration-inhibition curve) in test [3] came to 30 mg/L (≈ 52.2 µM).
For the compound `CC(C)(C)NC(=O)C1c2ccccc2CCN1c1cc2c(cc1[N+](=O)[O-])c(=O)c(C(=O)O)cn2-c1ccc(F)cc1` (configuration not stated), the MIC in test [1] stood at 5.6 µM (≈ 3.13 µg/mL); in test [2], 22.4 µM (≈ 12.5 µg/mL).
On the same counts, the results for `Cc1onc(-c2c(F)cccc2F)c1C(=O)N1CCN(c2cc3c(cc2[N+](=O)[O-])c(=O)c(C(=O)O)cn3C2CC2)CC1` are 2.69 µM (≈ 1.56 µg/mL) and 10.8 µM (≈ 6.25 µg/mL).
On the same counts, the results for `O=C(O)c1cn(-c2ccc(F)cc2)c2cc(N3CCN(C(c4ccccc4)c4ccc(Cl)cc4)CC3)c([N+](=O)[O-])cc2c1=O` (configuration not stated) are 10.2 µM (≈ 6.25 µg/mL) and 40.8 µM (≈ 25 µg/mL).
Turning to `Cc1onc(-c2c(F)cccc2F)c1C(=O)N1CCN(c2cc3c(cc2[N+](=O)[O-])c(=O)c(C(=O)O)cn3-c2ccc(F)cc2)CC1`, the results for the MIC in test [1] and in test [2] were 4.94 µM (≈ 3.13 µg/mL) and 19.7 µM (≈ 12.5 µg/mL), respectively.
On the same counts, the results for `O=C(O)c1cn(-c2ccc(F)cc2)c2cc(N3CCC(N4CCCCC4)CC3)c([N+](=O)[O-])cc2c1=O` are 6.33 µM (≈ 3.13 µg/mL) and 25.3 µM (≈ 12.5 µg/mL).
The corresponding values for `CN1CCN(c2cc3c(cc2[N+](=O)[O-])c(=O)c(C(=O)O)cn3-c2ccc(F)cc2)CC1c1ccccc1` (configuration not stated) are 6.23 µM (≈ 3.13 µg/mL) and 24.9 µM (≈ 12.5 µg/mL).
The corresponding values for `O=C(O)c1cn(-c2ccc(F)cc2)c2cc(N3CCSCC3)c([N+](=O)[O-])cc2c1=O` are 14.6 µM (≈ 6.25 µg/mL) and 29.1 µM (≈ 12.5 µg/mL).
Consider `CC(C)(C)n1cc(C(=O)O)c(=O)c2cc([N+](=O)[O-])c(N3CCSCC3)cc21`, for which the MIC in test [1] was 7.99 µM (≈ 3.13 µg/mL); in test [2] it was 31.9 µM (≈ 12.5 µg/mL).
The corresponding values for `CC(C)(C)n1cc(C(=O)O)c(=O)c2cc([N+](=O)[O-])c(N3CCn4cc(C(=O)O)nc4C3)cc21` are 6.87 µM (≈ 3.13 µg/mL) and 54.9 µM (≈ 25 µg/mL).
On the same counts, the results for `CC(C)(C)NC(=O)C1c2ccccc2CCN1c1cc2c(cc1[N+](=O)[O-])c(=O)c(C(=O)O)cn2C(C)(C)C` (configuration not stated) are 12 µM (≈ 6.25 µg/mL) and 24 µM (≈ 12.5 µg/mL).
The corresponding values for `CC1CN(c2cc3c(cc2[N+](=O)[O-])c(=O)c(C(=O)O)cn3C2CC2)CC(C)O1` (configuration not stated) are 2.01 µM (≈ 0.779 µg/mL) and 8.08 µM (≈ 3.13 µg/mL).
Consider `O=C(O)c1cn(-c2ccc(F)cc2)c2cc(N3CCN(Cc4ccc5c(c4)OCO5)CC3)c([N+](=O)[O-])cc2c1=O`, for which the MIC turned out to be 2.85 µM (≈ 1.56 µg/mL) in test [1] and 22.9 µM (≈ 12.5 µg/mL) in test [2].
Regarding `O=C(O)c1cn(C2CC2)c2cc(N3CCN(C(c4ccccc4)c4ccc(Cl)cc4)CC3)c([N+](=O)[O-])cc2c1=O` (configuration not stated), the MIC in test [1] and in test [2] was 5.59 µM (≈ 3.12 µg/mL) in each case.
Regarding `O=C(O)c1cn(-c2ccc(F)cc2)c2cc(N3CCN(C(=O)c4ccco4)CC3)c([N+](=O)[O-])cc2c1=O`, the MIC in test [1] was determined as 6.18 µM (≈ 3.13 µg/mL); in test [2] it was 24.7 µM (≈ 12.5 µg/mL).
On the same counts, the results for `CC(C)(C)n1cc(C(=O)O)c(=O)c2cc([N+](=O)[O-])c(N3CCC(N4CCCCC4)CC3)cc21` are 6.86 µM (≈ 3.13 µg/mL) and 27.4 µM (≈ 12.5 µg/mL).
As to `CC1CN(c2cc3c(cc2[N+](=O)[O-])c(=O)c(C(=O)O)cn3C(C)(C)C)CC(C)O1` (configuration not stated), the MIC in test [1] was found to be 7.76 µM (≈ 3.13 µg/mL); in test [2] it was 31 µM (≈ 12.5 µg/mL).
The corresponding values for `CC(C)(C)n1cc(C(=O)O)c(=O)c2cc([N+](=O)[O-])c(N3CCC(O)(c4ccc(Cl)cc4)CC3)cc21` are 6.26 µM (≈ 3.13 µg/mL) and 25 µM (≈ 12.5 µg/mL).
The corresponding values for `CCN(CC)C(=O)C1CCCN(c2cc3c(cc2[N+](=O)[O-])c(=O)c(C(=O)O)cn3-c2ccc(F)cc2)C1` (configuration not stated) are 6.13 µM (≈ 3.13 µg/mL) and 24.5 µM (≈ 12.5 µg/mL).
On the same counts, the results for `COc1ccc(CC2C3=C(CCCC3)CCN2c2cc3c(cc2[N+](=O)[O-])c(=O)c(C(=O)O)cn3C2CC2)cc1` (configuration not stated) are 3.04 µM (≈ 1.61 µg/mL) and 24.3 µM (≈ 12.9 µg/mL).
As for `CC(C)(C)n1cc(C(=O)O)c(=O)c2cc([N+](=O)[O-])c(N3CCC(n4c(=O)[nH]c5cc(Cl)ccc54)CC3)cc21`, the MIC in test [1] was 5.79 µM (≈ 3.13 µg/mL); in test [2], 23.1 µM (≈ 12.5 µg/mL).
On the same counts, the results for `CC(C)(C)n1cc(C(=O)O)c(=O)c2cc([N+](=O)[O-])c(N3CCC4(CC3)OCCO4)cc21` are 7.45 µM (≈ 3.21 µg/mL) and 29 µM (≈ 12.5 µg/mL).
In the case of `CC(C)(C)n1cc(C(=O)O)c(=O)c2cc([N+](=O)[O-])c(N3CCN(C(=O)c4ccco4)CC3)cc21`, the MIC in test [1] was determined as 6.68 µM (≈ 3.13 µg/mL); in test [2], 13.3 µM (≈ 6.25 µg/mL). Moreover, in test [3], the IC50 stood at 30 mg/L (≈ 64 µM).
Consider `CCN(CC)C(=O)C1CCCN(c2cc3c(cc2[N+](=O)[O-])c(=O)c(C(=O)O)cn3C(C)(C)C)C1` (configuration not stated), for which the MIC in test [1] came out at 6.62 µM (≈ 3.13 µg/mL); in test [2] it was 26.4 µM (≈ 12.5 µg/mL).
The corresponding values for `O=C(O)c1cn(C2CC2)c2cc(N3CCC4(CC3)OCCO4)c([N+](=O)[O-])cc2c1=O` are 3.76 µM (≈ 1.56 µg/mL) and 15.1 µM (≈ 6.25 µg/mL).
The corresponding values for `O=C(O)c1cn(-c2ccc(F)cc2)c2cc(N3CCC4(CC3)OCCO4)c([N+](=O)[O-])cc2c1=O` are 6.67 µM (≈ 3.13 µg/mL) and 26.6 µM (≈ 12.5 µg/mL).
Regarding `O=C(O)c1cn(C2CC2)c2cc(N3CCN(C(=O)C4COc5ccccc5O4)CC3)c([N+](=O)[O-])cc2c1=O` (configuration not stated), the MIC in test [1] is 2.99 µM (≈ 1.56 µg/mL); in test [2], 12 µM (≈ 6.25 µg/mL).
On the same counts, the results for `COc1ccc(CC2C3=C(CCCC3)CCN2c2cc3c(cc2[N+](=O)[O-])c(=O)c(C(=O)O)cn3-c2ccc(F)cc2)cc1` (configuration not stated) are 5.36 µM (≈ 3.13 µg/mL) and 21.4 µM (≈ 12.5 µg/mL).
On the same counts, the results for `O=C(O)c1cn(-c2ccc(F)cc2)c2cc(N3CCC(n4c(=O)[nH]c5cc(Cl)ccc54)CC3)c([N+](=O)[O-])cc2c1=O` are 5.42 µM (≈ 3.13 µg/mL) and 43.3 µM (≈ 25 µg/mL).
The corresponding values for `CC(C)(C)n1cc(C(=O)O)c(=O)c2cc([N+](=O)[O-])c(N3CCN(Cc4ccc5c(c4)OCO5)CC3)cc21` are 3.07 µM (≈ 1.56 µg/mL) and 24.6 µM (≈ 12.5 µg/mL).
On to `O=C(O)c1cn2c(n1)CN(c1cc3c(cc1[N+](=O)[O-])c(=O)c(C(=O)O)cn3-c1ccc(F)cc1)CC2`, for which the MIC was 12.7 µM (≈ 6.25 µg/mL) in test [1] and 50.7 µM (≈ 25 µg/mL) in test [2].
As for `O=C(O)c1cn(C2CC2)c2cc(N3CCC(n4c(=O)[nH]c5cc(Cl)ccc54)CC3)c([N+](=O)[O-])cc2c1=O`, the MIC was found to be 1.49 µM (≈ 0.781 µg/mL) in test [1] and 2.97 µM (≈ 1.56 µg/mL) in test [2]. In addition, in test [3], the IC50 was 20 mg/L (≈ 38.2 µM).
On the same counts, the results for `CC(C)(C)NC(=O)C1c2ccccc2CCN1c1cc2c(cc1[N+](=O)[O-])c(=O)c(C(=O)O)cn2C1CC1` (configuration not stated) are 1.55 µM (≈ 0.782 µg/mL), 3.09 µM (≈ 1.56 µg/mL) and 30 mg/L (≈ 59.5 µM).
Regarding `COc1ccc(CC2C3=C(CCCC3)CCN2c2cc3c(cc2[N+](=O)[O-])c(=O)c(C(=O)O)cn3C(C)(C)C)cc1` (configuration not stated), the MIC came to 5.74 µM (≈ 3.13 µg/mL) in test [1] and 22.9 µM (≈ 12.5 µg/mL) in test [2].
The corresponding values for `CN1CCN(c2cc3c(cc2[N+](=O)[O-])c(=O)c(C(=O)O)cn3C(C)(C)C)CC1c1ccccc1` (configuration not stated) are 16.1 µM (≈ 7.47 µg/mL) and 64.4 µM (≈ 29.9 µg/mL).
On the same counts, the results for `O=C(O)c1cn(C2CC2)c2cc(N3CCSCC3)c([N+](=O)[O-])cc2c1=O` are 4.17 µM (≈ 1.57 µg/mL) and 33.3 µM (≈ 12.5 µg/mL).
The corresponding values for `CCN(CC)C(=O)C1CCCN(c2cc3c(cc2[N+](=O)[O-])c(=O)c(C(=O)O)cn3C2CC2)C1` (configuration not stated) are 3.42 µM (≈ 1.56 µg/mL) and 6.86 µM (≈ 3.13 µg/mL).
For the compound `O=C(O)c1cn(-c2ccc(F)cc2)c2cc(N3CCC(O)(c4ccc(Cl)cc4)CC3)c([N+](=O)[O-])cc2c1=O`, the MIC in test [1] was 5.82 µM (≈ 3.13 µg/mL); in test [2], 23.2 µM (≈ 12.5 µg/mL).
On the same counts, the results for `CC(C)(C)n1cc(C(=O)O)c(=O)c2cc([N+](=O)[O-])c(N3CCN(C(=O)C4COc5ccccc5O4)CC3)cc21` (configuration not stated) are 5.83 µM (≈ 3.13 µg/mL) and 23.3 µM (≈ 12.5 µg/mL).
